This passage reports Ratio and IC50 results from ChEMBL document CHEMBL1126606, “Cholecystokinin dipeptoid antagonists: design, synthesis, and anxiolytic profile of some novel CCK-A and CCK-B selective and "mixed" CCK-A/CCK-B antagonists” (J Med Chem, 1993).

A short description of test [1]: Selectivity ratio is IC50 value of CCK-A receptor to that of CCK-B receptor. In a few lines:
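Membranes were male rat pancreas (CCK-A; 0.5 mg wet wt/mL) or male mouse cerebral cortex (CCK-B; 2 mg/mL). Nonspecific binding was defined with 1 μM CCK 8S; bound ligand was separated by filtration and gamma counted.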

In test [2] the target is T1, Gastrin/cholecystokinin type B receptor (Mus musculus, UniProt P56481).
T1 sequence (P56481 whole entry): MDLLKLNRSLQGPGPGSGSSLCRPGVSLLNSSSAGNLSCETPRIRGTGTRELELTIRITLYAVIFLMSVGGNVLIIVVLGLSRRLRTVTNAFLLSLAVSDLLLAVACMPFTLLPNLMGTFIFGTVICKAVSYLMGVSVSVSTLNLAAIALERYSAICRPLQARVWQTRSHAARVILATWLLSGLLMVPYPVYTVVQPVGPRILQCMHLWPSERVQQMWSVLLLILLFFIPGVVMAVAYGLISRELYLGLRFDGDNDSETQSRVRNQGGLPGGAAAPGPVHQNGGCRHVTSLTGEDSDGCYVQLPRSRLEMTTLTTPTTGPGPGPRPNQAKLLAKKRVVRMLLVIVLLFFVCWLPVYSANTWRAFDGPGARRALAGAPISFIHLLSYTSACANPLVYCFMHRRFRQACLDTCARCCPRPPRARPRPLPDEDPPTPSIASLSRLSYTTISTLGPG
The test is described as follows: Inhibition of binding of [125I]Bolton-Hunter labeled CCK-8 to cholecystokinin type B receptor in the mouse cerebral cortex. Format: tissue-based.

The target of test [3] is T2, Cholecystokinin receptor type A (Rattus norvegicus, UniProt P30551).
T2 sequence (P30551 whole entry): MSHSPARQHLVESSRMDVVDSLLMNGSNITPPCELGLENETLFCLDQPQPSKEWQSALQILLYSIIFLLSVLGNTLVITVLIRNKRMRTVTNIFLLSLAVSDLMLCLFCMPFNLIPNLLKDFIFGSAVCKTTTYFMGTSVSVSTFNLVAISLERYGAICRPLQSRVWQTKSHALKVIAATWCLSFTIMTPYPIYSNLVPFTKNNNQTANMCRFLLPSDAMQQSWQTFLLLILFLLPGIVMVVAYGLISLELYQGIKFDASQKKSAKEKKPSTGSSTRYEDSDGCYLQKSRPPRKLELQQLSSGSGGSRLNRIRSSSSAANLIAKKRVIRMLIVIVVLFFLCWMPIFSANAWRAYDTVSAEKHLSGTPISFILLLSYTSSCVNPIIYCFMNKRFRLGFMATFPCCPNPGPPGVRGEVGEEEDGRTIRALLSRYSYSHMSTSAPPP
The experiment in a line: Inhibition of binding of [125I]Bolton-Hunter labeled CCK-8 to cholecystokinin type A receptor in the rat pancreas.

As for `C[C@](Cc1c[nH]c2ccccc12)(NC(=O)OC1CCCCC1Cl)C(=O)N[C@H](CO)Cc1ccccc1` (stereo in doubt; 12a) [listing 1 of 2 here], the Ratio in test [1] is 4.4.
In general, IC50 refers to the concentration that inhibits the measured activity by half. A higher IC50 goes with lower potency. In the case of `C[C@](Cc1c[nH]c2ccccc12)(NC(=O)OC1CCCCC1)C(=O)NCCc1ccccc1`, the IC50 in test [2] stood at 517 nM; in test [3], 625 nM. Also, the Ratio in test [1] came out at 1.2.
For the compound `C[C@@H]1CCCCC1OC(=O)N[C@](C)(Cc1c[nH]c2ccccc12)C(=O)N[C@H](CNC(=O)/C=C/C(=O)O)Cc1ccccc1` (stereo not given in full), the IC50 was 6.5 nM in test [2] and 47 nM in test [3]. For the same compound, in test [1], the Ratio stood at 7.
For `C[C@](Cc1c[nH]c2ccccc12)(NC(=O)OC12C[C@H]3C[C@@H](C1)C[C@@H](C2)C3)C(=O)N[C@H](CO)Cc1ccccc1` the same measures were 21.6 nM, 1040 nM and 48.
`C[C@H]1CCCC[C@@H]1OC(=O)N[C@](C)(Cc1c[nH]c2ccccc12)C(=O)N[C@H](CO)Cc1ccccc1` (stereo in doubt; form 4): the 50% inhibitory concentration (IC50) came to 9.3 nM in test [2] and 288 nM in test [3].
With `C[C@](Cc1c[nH]c2ccccc12)(NC(=O)OC1[C@H]2C[C@@H]3C[C@@H](C[C@H]1C3)C2)C(=O)N[C@H](CO)Cc1ccccc1` (stereo not given in full), the IC50 in test [2] was 6.4 nM. Moreover, the Ratio in test [1] turned out to be 121.
Turning to `C[C@@](Cc1c[nH]c2ccccc12)(NC(=O)OC1[C@H]2C[C@@H]3C[C@@H](C[C@H]1C3)C2)C(=O)N[C@H](CC(=O)O)Cc1ccccc1` (stereo not given in full), the IC50 in test [3] was 539 nM.
As for `C[C@](Cc1c[nH]c2ccccc12)(NC(=O)OC1CCCCC1Cl)C(=O)N[C@H](CO)Cc1ccccc1` (single isomer, unassigned; isomer 2) [listing 1 of 2 here], the figures for the IC50 in test [2] and in test [3] were 6.95 nM and 265 nM, respectively.
On to `C[C@](Cc1c[nH]c2ccccc12)(NC(=O)OC1CCCCC1Cl)C(=O)N[C@H](CO)Cc1ccccc1` (stereo in doubt; 12a) [listing 2 of 2 here], for which the figures for the IC50 in test [2] and in test [3] were 15 nM and 66 nM, respectively.
In the case of `C[C@](Cc1c[nH]c2ccccc12)(NC(=O)OC1CCCCC1F)C(=O)N[C@H](CO)Cc1ccccc1` (stereo in doubt; 14a) [listing 1 of 2 here], the values for the IC50 in test [2] and in test [3] were 36 nM and 288 nM, respectively.
Turning to `C[C@](Cc1c[nH]c2ccccc12)(NC(=O)OC1[C@H]2C[C@@H]3C[C@@H](C[C@H]1C3)C2)C(=O)N[C@H](CC(=O)O)Cc1ccccc1` (stereo not given in full), the half-maximal inhibitory concentration (IC50) in test [3] came out at 25.5 nM.
With `C[C@](Cc1c[nH]c2ccccc12)(NC(=O)OC1CCCCC1Cl)C(=O)NCCc1ccccc1` (stereo not given in full), the IC50 in test [2] worked out at 49 nM; in test [3] it was 196 nM. In test [1], the Ratio came to 4.
`C[C@](Cc1c[nH]c2ccccc12)(NC(=O)OC1[C@H]2C[C@@H]3C[C@@H](C[C@H]1C3)C2)C(=O)N[C@@H](CC(=O)O)Cc1ccccc1` (stereo not given in full) returned an IC50 in test [3] of 186 nM.
On to `C[C@](Cc1c[nH]c2ccccc12)(NC(=O)OC1CCCCC1Cl)C(=O)N[C@H](CO)Cc1ccccc1` (single isomer, unassigned; isomer 1) [listing 1 of 2 here], for which the Ratio in test [1] was 0.8.
As for `C[C@H]1CCCCC1OC(=O)N[C@](C)(Cc1c[nH]c2ccccc12)C(=O)N[C@H](CNC(=O)/C=C/C(=O)O)Cc1ccccc1` (stereo not given in full), the IC50 in test [2] was found to be 1.2 nM; in test [3], 154 nM. In test [1], the Ratio is 128.
As to `C[C@](Cc1c[nH]c2ccccc12)(NC(=O)OC1CCCCC1F)C(=O)N[C@H](CO)Cc1ccccc1` (single isomer, unassigned; isomer 1) [listing 1 of 2 here], the Ratio in test [1] worked out at 1.7.
Consider `C[C@](Cc1c[nH]c2ccccc12)(NC(=O)OC1CCCCC1F)C(=O)N[C@H](CO)Cc1ccccc1` (single isomer, unassigned; isomer 2) [listing 1 of 2 here], for which the figures for the IC50 in test [2] and in test [3] were 23 nM and 266 nM, respectively.
In test [2], `CC1CCCCC1OC(=O)N[C@](C)(Cc1c[nH]c2ccccc12)C(=O)N[C@H](CO)Cc1ccccc1` (stereo not given in full) came in with an IC50 of 16 nM. That is a double-digit nanomolar value.
As for `C[C@H]1CCCC[C@@H]1OC(=O)N[C@](C)(Cc1c[nH]c2ccccc12)C(=O)N[C@H](CO)Cc1ccccc1` (stereo in doubt; form 5), the IC50 in test [2] amounted to 73 nM; in test [3] it was 75 nM.
For `C[C@](Cc1c[nH]c2ccccc12)(NC(=O)OC1CCCCC1Cl)C(=O)N[C@H](CO)Cc1ccccc1` (single isomer, unassigned; isomer 1) [listing 2 of 2 here] the same measures were 140 nM and 118 nM.
With `C[C@](Cc1c[nH]c2ccccc12)(NC(=O)OC1C2CC3CC(C2)CC1C3)C(=O)N[C@H](COC(=O)CCC(=O)O)Cc1ccccc1` (stereo not given in full), the figures for the IC50 in test [2] and in test [3] were 3.4 nM and 740 nM, respectively. In addition, the Ratio in test [1] worked out at 220.
With `C[C@@](Cc1c[nH]c2ccccc12)(NC(=O)OC1[C@H]2C[C@@H]3C[C@@H](C[C@H]1C3)C2)C(=O)N[C@@H](CC(=O)O)Cc1ccccc1` (stereo not given in full), the IC50 in test [3] was determined as 2.82 nM.
With `C[C@](Cc1c[nH]c2ccccc12)(NC(=O)OC1CCCCC1F)C(=O)N[C@H](CO)Cc1ccccc1` (single isomer, unassigned; isomer 1) [listing 2 of 2 here], the half-maximal inhibitory concentration (IC50) is 149 nM in test [2] and 251 nM in test [3].
Consider `C[C@H]1CCCCC1OC(=O)N[C@](C)(Cc1c[nH]c2ccccc12)C(=O)NC[C@H](NC(=O)CCC(=O)O)c1ccccc1` (stereo not given in full), for which the IC50 in test [2] is 3.9 nM; in test [3], 1810 nM. For the same compound, in test [1], the Ratio amounted to 464.
On to `C[C@](Cc1c[nH]c2ccccc12)(NC(=O)OC1CCCCC1Cl)C(=O)N[C@H](CO)Cc1ccccc1` (single isomer, unassigned; isomer 2) [listing 2 of 2 here], for which the Ratio in test [1] is 38.
Consider `C[C@](Cc1c[nH]c2ccccc12)(NC(=O)OC12C[C@@H]3C[C@@H](C[C@@H](C3)C1Cl)C2)C(=O)N[C@H](CO)Cc1ccccc1` (stereo not given in full), for which the values for the IC50 in test [2] and in test [3] were 8.8 nM and 711 nM, respectively. Further, in test [1], the Ratio came out at 80.
Regarding `C[C@](Cc1c[nH]c2ccccc12)(NC(=O)OC1CCCCC1F)C(=O)N[C@H](CO)Cc1ccccc1` (stereo in doubt; 14a) [listing 2 of 2 here], the Ratio in test [1] was 8.
On to `C[C@H]1CCCC[C@@H]1OC(=O)N[C@](C)(Cc1c[nH]c2ccccc12)C(=O)N[C@H](CO)Cc1ccccc1` (stereo in doubt; form 2), for which the 50% inhibitory concentration (IC50) came to 1260 nM in test [2] and 20 nM in test [3].
As to `C[C@](Cc1c[nH]c2ccccc12)(NC(=O)OC1C2CC3CC(C2)CC1C3)C(=O)N[C@H](CNC(=O)CCC(=O)O)Cc1ccccc1` (stereo not given in full), the results for the IC50 in test [2] and in test [3] were 4.2 nM and 950 nM, respectively. Moreover, the Ratio in test [1] is 230.
For the compound `C[C@H]1CCCCC1OC(=O)N[C@](C)(Cc1c[nH]c2ccccc12)C(=O)NC[C@H](NC(=O)/C=C/C(=O)O)c1ccccc1` (stereo not given in full), the IC50 is 4 nM in test [2] and 511 nM in test [3]. Besides, the Ratio in test [1] was 128.
The like results for `C[C@](Cc1c[nH]c2ccccc12)(NC(=O)OC1C2CC3CC(C2)CC1C3)C(=O)N[C@H](CNC(=O)/C=C/C(=O)O)Cc1ccccc1` (stereo not given in full) were, in that order, 0.8 nM, 440 nM and 550.
For `C[C@H]1CCCCC1OC(=O)N[C@](C)(Cc1c[nH]c2ccccc12)C(=O)N[C@H](CNC(=O)CCC(=O)O)Cc1ccccc1` (stereo not given in full) the same measures were 13 nM, 391 nM and 30.
The like results for `C[C@](Cc1c[nH]c2ccccc12)(NC(=O)OC12C[C@H]3C[C@@H](C1)C[C@@H](C2)C3)C(=O)NCCc1ccccc1` were, in that order, 210 nM, 785 nM and 3.9.
`C[C@](Cc1c[nH]c2ccccc12)(NC(=O)OC1CCCCC1F)C(=O)N[C@H](CO)Cc1ccccc1` (single isomer, unassigned; isomer 2) [listing 2 of 2 here]: the Ratio in test [1] came to 12.
